Experimental data from different studies.
Protocols differ between the studies behind these lines.
Cell line: OVCAR-3
Effect on: cell growth or viability

SMILES	technique	concentration	time	quantity	value
COc1ccc(C(=O)/C=C/c2cccc(Cl)c2Cl)cc1S(N)(=O)=O	SRB	10 µM		inhibition	156%
COc1ccc(-c2ccc(-c3ccc(C(=N)N)nc3)s2)cc1	SRB			GI50	1820 nM
CC/C(=C(\c1ccccc1)c1ccc(OCCN(C)C)cc1)c1ccccc1	ATP luminescence		72 h	EC90	42900 nM
O=C1CCC2(Oc3cccc4cccc(c34)O2)c2c(O)ccc(O)c21	resazurin		72 h	IC50	> 25000 nM
COc1cccc(Oc2ccccc2NC(=O)CNC(=O)c2cccc3ccccc23)c1	SRB		48 h	GI50	100 nM
CC(C)c1cc(-c2n[nH]c(=O)n2-c2ccc3c(ccn3C)c2)c(O)cc1O	imaging		24 h	IC50	279 nM
COc1cc(OC)c(/C=C/S(=O)(=O)Nc2ccc(OC)c(N)c2)c(OC)c1	trypan blue		96 h	IC50	4 nM
Cc1cc(C)n(C(=S)[S][Au][PH](CCCCCC[PH]([Au][S]C(=S)n2nc(C)cc2C)(c2ccccc2)c2ccccc2)(c2ccccc2)c2ccccc2)n1				GI50	648 nM
CSc1ccc(/C=C2\C=C(CC(=O)NS(=O)(=O)C(F)(F)F)c3cc(F)ccc32)cc1	WST-1		48 h	EC50	~160000 nM
C[C@H]1O[C@@H](n2cc(F)c(=O)[nH]c2=O)[C@H](O)[C@@H]1O	CCK-8		48 h	IC50	> 50000 nM
C[C@]12CC[C@@H]3c4ccc(O)cc4CC[C@H]3[C@@H]1CC[C@@H]2O	ATP luminescence		72 h	EC50	27600 nM
CC(C)C(=O)Nc1ccc([N+](=O)[O-])c(C(F)(F)F)c1	CCK-8		48 h	IC50	34100 nM
COc1ccc(C(=O)/C=C/c2cccnc2)cc1S(N)(=O)=O	SRB		48 h	GI50	10200 nM
COc1ccc(-c2ccc(-c3ccc(C(=N)N)nc3)s2)cc1Cl	SRB			GI50	1830 nM
COc1ccc(C(=O)/C=C/c2ccccc2Cl)cc1S(N)(=O)=O	SRB	10 µM		inhibition	9%
Cc1ccc(C)c(COc2cc(NC(=O)c3ccc4c(c3)OCO4)ccc2N(C)S(C)(=O)=O)c1	SRB		48 h	GI50	39.6 nM
